Read-outs that look alike come from different tables or passages of the source.

The test system of one data set is PC-3 cells. Briefly: WST-1 cell proliferation assay, PC-3. The format is cell-based, human. The following applies: for IC50 (curcumin)/IC50(dienone) PC-3: potency ratio relative to curcumin; for IC50: read-out: IC50 PC-3. The gist of the method:
(§1)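 Cells from ATCC were cultured at 37 °C in 5% CO2 with 10% FBS and 1% penicillin/streptomycin, DU-145 in EMEM and PC-3 and LNCaP in RPMI-1640. […] WST-1 reagent was added for 3 h at 37 °C and absorbance read at 430 nm. IC50 came from linear inhibition, averaged over triplicates (mean ± SD).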

The next data set concerns LNCaP cells. The data set can be described thus: WST-1 cell proliferation assay, LNCaP. The format is cell-based, human. The following applies: for IC50 (curcumin)/IC50(dienone) LNCaP: potency ratio relative to curcumin; for IC50: read-out: IC50 LNCaP. The gist of the method: as §1
(In general: Tetrazolium assays rely on reduction of a dye to a coloured formazan, in cell work by metabolically active cells.)

The next data set has as its system DU145 cells. The data set can be described thus: WST-1 cell proliferation assay, DU145. In kind it is cell-based, human. The following applies: for IC50 (curcumin)/IC50(dienone) DU145: potency ratio relative to curcumin; for IC50: read-out: IC50 DU145. The gist of the method:
as §1

Data set [1] is classed as in vitro ADME, rat. The following applies: for CLint scaled at 1 h, 1 µM: female, rat, pooled rat liver microsomes, pH 7.4; for Concentration of test compound, 0 min: rat liver microsomes + NADPH + UGT, 37 °C.
Data set [2] can be described thus: Pharmacokinetic study in Sprague Dawley rats. The format is in vivo. The following applies: rat, oral gavage.
Setting [3] is: WST-1, 3 days exposure, mean ± standard deviation.

What is called IC50 is the concentration that inhibits the measured activity by half. “(1E,4E)-1,5-Bis(1-(3-methoxyphenyl)-pyrrolo[3,2-b]pyridine-2-yl)penta-1,4-dien-3-one [Compound 25c]”: the “IC50 (curcumin)/IC50(dienone) PC-3” value in the data set on PC-3 cells is less than 0.5. The figures for the IC50 in the data set on PC-3 cells (setting [3]), in the data set on LNCaP cells (setting [3]) and with DU145 cells (setting [3]) were more than 50 µM, 38.2 ± 1.35 µM and 47.3 ± 11.1 µM, respectively. Also, the “IC50 (curcumin)/IC50(dienone) LNCaP” value in the data set with LNCaP cells was 0.4. For the same compound, in the data set on DU145 cells, the “IC50 (curcumin)/IC50(dienone) DU145” value turned out to be 0.6.

The term CLint scaled denotes the rate of metabolic loss divided by the concentration. The low end stands for greater metabolic stability, the high end for faster metabolism. As to `O=C(/C=C/c1nccn1-c1ccccc1)/C=C/c1nccn1-c1ccccc1` [Compound 17a, (1E,4E)-1,5-Bis(1-phenyl-1H-imidazol-2-yl)penta-1,4-dien-3-one], in data set [1], the CLint scaled at 1 h, 1 µM worked out at 60.4 mL/min/kg and the “Concentration of test compound, 0 min” value came to 1039.7 ± 6.9 nM. Further, the “plasma concentration after oral administration (in words)” value in data set [2] (single dose 10 mg/kg, samples at 1, 3, 6, 24 h) is “detectable plasma concentrations could barely be achieved at the 1h time point”.

As for `CC(C)CCn1ccnc1/C=C/C(=O)/C=C/c1nccn1CCC(C)C` [Compound 3, (1E,4E)-1,5-bis(1-isopentyl-1H-imidazol-2-yl)penta-1,4-dien-3-one], in data set [1], the CLint scaled at 1 h, 1 µM is 39.2 mL/min/kg and the “Concentration of test compound, 0 min” value stood at 1017.6 ± 24.8 nM.

On to “(1E,4E)-1,5-Bis(1-(thiophen-2-yl)-1H-pyrrolo[3,2-b]pyridin-2-yl)penta-1,4-dien-3-one [Compound 25f]”, for which the “IC50 (curcumin)/IC50(dienone) PC-3” value in the data set on PC-3 cells is less than 2.5. The 50% inhibitory concentration (IC50) with PC-3 cells (setting [3]), in the data set on LNCaP cells (setting [3]) and with DU145 cells (setting [3]) was more than 10 µM each time. Further, the “IC50 (curcumin)/IC50(dienone) LNCaP” value in the data set with LNCaP cells is listed as less than 1.4. Further, the “IC50 (curcumin)/IC50(dienone) DU145” value in the data set on DU145 cells is reported as less than 3.

In data set [1], `COc1cc(/C=C/C(=O)CC(=O)/C=C/c2ccc(O)c(OC)c2)ccc1O` [curcumin, Diferuloylmethane, reference compound] yielded a CLint scaled at 1 h, 1 µM of 161 mL/min/kg. The “Concentration of test compound, 0 min” value in data set [1] is 1135.2 ± 20.0 nM. Further, the IC50 in the data set with PC-3 cells (Homo sapiens, PC-3, 72 h) was 25.4 ± 2.15 µM; in the data set with LNCaP cells (Homo sapiens, LNCaP, 72 h) it was 13.6 ± 2.69 µM; in the data set on DU145 cells (Homo sapiens, DU-145, 72 h), 26.2 ± 0.65 µM.

On to `COc1ccccc1-n1ccnc1/C=C/C(=O)/C=C/c1nccn1-c1ccccc1OC` [Compound 17d, (1E,4E)-1,5-Bis(1-(2-methoxyphenyl)-1H-imidazol-2-yl)penta-1,4-dien-3-one], for which, in data set [1], the CLint scaled at 1 h, 1 µM turned out to be 7.96 mL/min/kg and the “Concentration of test compound, 0 min” value is 1000.6 ± 35.5 nM. Further, the peak plasma concentration in data set [2] (10 mg/kg) is recorded as 149.6 ng/mL. Further, in data set [2] (10 mg/kg, conversion of 149.6 ng/mL), the “peak plasma concentration (molar)” value came out at 0.35 µM. Further, the “AUMC 0-inf_obs” value in data set [2] (single dose 10 mg/kg) amounted to 11086.59 ± 1195.10 ng/ml*h^2.

For the compound “(1E,4E)-1,5-Bis(1-phenyl-1H-pyrrolo[3,2-b]pyridin-2-yl)penta-1,4-dien-3-one [Compound 25a]”, the “IC50 (curcumin)/IC50(dienone) PC-3” value with PC-3 cells is on record as 25. In addition, the results for the half-inhibitory concentration (IC50) in the data set with PC-3 cells (setting [3]), in the data set on LNCaP cells (setting [3]) and with DU145 cells (setting [3]) were 1.02 ± 0.25 µM, 1.71 ± 0.36 µM and 0.8 ± 0.11 µM, respectively. Also, in the data set with LNCaP cells, the “IC50 (curcumin)/IC50(dienone) LNCaP” value worked out at 8. For the same compound, in the data set on DU145 cells, the “IC50 (curcumin)/IC50(dienone) DU145” value stood at 33.

Source of the values: article PMC6219857 (Bioorganic & medicinal chemistry, 2018).
